Source: ChEMBL document CHEMBL4038284, “Synthesis of novel quinoline-based 4,5-dihydro-1H-pyrazoles as potential anticancer, antifungal, antibacterial and antiprotozoal agents” (Eur J Med Chem, 2017)
Converted amounts (≈) assume the structure as drawn.

What was measured:
[1] = test system: Neisseria gonorrhoeae; test: Antibacterial activity against beta lactamase positive Neisseria gonorrhoeae ATCC 31426 by oxidase test; assay type: functional
Procedure, shortened: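 Agar dilution MIC on GC agar with 1% isovitalex containing increasing compound concentrations. Plates inoculated with about 1×10^4 CFU (5 µL). MIC is the lowest concentration that inhibited growth, with growth confirmed by oxidase test. Run in duplicate, repeated at least three times.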

[2] = test system: U-937; test: Cytotoxicity against human U937 cells after 72 hrs by MTT assay; assay type: cell-based; settings: u-937, 72 h
Procedure, shortened: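 Exponentially growing U-937 at 1 × 10^5 cells/mL in RPMI-1640 with 10% FBS were exposed to 200, 50, 12.5 and 3.125 µg/mL for 72 h at 37 °C, 5% CO2. MTT for 3 h, stopped with isopropanol/SDS, formazan read at 570 nm, blank-corrected. LC50 by Probit from % viability against untreated cells. Triplicate, at least two independent experiments.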

[3] = test system: Plasmodium falciparum; test: Antiplasmodial activity against chloroquine-sensitive Plasmodium falciparum 3D7 assessed as reduction in parasitic LDH activity after 48 hrs by Malstat reagent based […] method; assay type: functional; settings: 3D7, 48 h
Procedure, shortened: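 Unsynchronized P. falciparum 3D7 at 0.5% parasitemia and 1% hematocrit in RPMI with 3% Albumax II. Exposed to 100, 25, 6.25 and 1.56 µg/mL for 48 h at 37 °C under 90% N2/5% CO2/5% O2. After three freeze-thaw cycles, LDH measured with Malstat and NBT/PES, 1 h in the dark, read at 650 nm. IC50 by Probit; triplicate, ≥2 experiments.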

[4] = test system: Candida albicans; test: Growth inhibition of Candida albicans ATCC 10231 at 15.62 ug/ml incubated for 48 hrs under dark condition by broth microdilution method relative to control; assay type: functional; settings: ATCC 10231, 48 h, read-out: GI
Procedure, shortened: (§1)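 CLSI M27-A3 broth microdilution in RPMI-1640, DMSO ≤1%. Inoculum 1-5 × 10^3 CFU/mL. Incubated 48 h at 30 °C, dark. % inhibition = 100 − (OD405 test − sterility control)/(OD405 growth control − sterility control), with growth and sterility control wells. Triplicate.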

[5] = test system: Candida albicans; test: Antifungal activity against Candida albicans ATCC 10231 incubated for 48 hrs under dark condition by broth microdilution method; assay type: functional; settings: ATCC 10231, 48 h
Procedure, shortened: (§2)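 CLSI M27-A3 broth microdilution in RPMI-1640, DMSO ≤1%, compounds at 250-0.98 µg/mL final. Inoculum 1-5 × 10^3 CFU/mL. Incubated 48 h at 30 °C in a moist dark chamber, read at OD405. MIC80 and MIC50 taken from % inhibition dose-response curves (mean ± SEM, triplicate). Amphotericin B was the positive control.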

[6] = test system: Trypanosoma cruzi; test: Antitrypanosomal activity against Trypanosoma cruzi Tulahuen intracellular amastigote harboring LacZ infected in human U937 cells after 72 hrs by CPRG/Nonidet reagent based spectrophotometric method; assay type: functional, cell-based; settings: U-937, 72 h
Procedure, shortened: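 U-937 cells at 2.5 × 10^5 cells/mL in RPMI-1640 with 10% serum and 0.1 µg/mL PMA were infected with β-galactosidase-transfected Tulahuen epimastigotes at 5 parasites per cell. Infected cells were exposed to 50, 12.5, 3.125 and 0.78 µg/mL for 72 h. CPRG (100 uM) and 0.1% Nonidet P-40 were added for 3 h, read at 570 nm. EC50 by Probit. Triplicate, at least two experiments; benznidazole as reference.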

[7] = test system: Cryptococcus neoformans; test: Growth inhibition of Cryptococcus neoformans ATCC 32264 at 15.62 ug/ml incubated for 48 hrs under dark condition by broth microdilution method relative to control; assay type: functional; settings: ATCC 32264, 48 h, read-out: GI; procedure, shortened: as §1
[8] = test system: Staphylococcus aureus; test: Antibacterial activity against methicillin-resistant Staphylococcus aureus ATCC 43300 after 24 hrs by resazurin dye based microdilution assay; assay type: functional; settings: ATCC 43300, 24 h
Procedure, shortened: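 Broth microdilution in Mueller Hinton broth, inoculum 5 × 10^5 – 8 × 10^5. Compound stocks diluted in MHB with 5% DMSO and 0.1% Tween 80. Incubation 24 h at 35-37 °C. MIC is the lowest concentration with visible growth inhibition and/or by resazurin (1 mg/mL) read-out. Gentamicin as control. Run in duplicate, replicated at least three times.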

[9] = test system: Candida albicans; test: Growth inhibition of Candida albicans ATCC 10231 at 31.25 ug/ml incubated for 48 hrs under dark condition by broth microdilution method relative to control; assay type: functional; settings: ATCC 10231, 48 h, read-out: GI; procedure, shortened: as §1
[10] = test system: Klebsiella pneumoniae; test: Antibacterial activity against carbapenemase positive Klebsiella pneumoniae BAA 1705 after 24 hrs by resazurin dye based microdilution assay; assay type: functional; settings: BAA 1705, 24 h
Procedure, shortened: (§3)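 MIC taken as the lowest concentration giving visible inhibition and/or by resazurin (1 mg/mL). Gentamicin was the control. Run in duplicate, repeated at least three times.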

[11] = test system: Staphylococcus aureus; test: Antibacterial activity against methicillin-sensitive Staphylococcus aureus ATCC 25923 after 24 hrs by resazurin dye based microdilution assay; assay type: functional; settings: ATCC 25923, 24 h; procedure, shortened: as §3
[12] = test system: Cryptococcus neoformans; test: Growth inhibition of Cryptococcus neoformans ATCC 32264 at 7.8 ug/ml incubated for 48 hrs under dark condition by broth microdilution method relative to control; assay type: functional; settings: ATCC 32264, 48 h, read-out: GI; procedure, shortened: as §1
[13] = test system: Cryptococcus neoformans; test: Growth inhibition of Cryptococcus neoformans ATCC 32264 at 3.4 ug/ml incubated for 48 hrs under dark condition by broth microdilution method relative to control; assay type: functional; settings: ATCC 32264, 48 h, read-out: GI
[14] = test system: Escherichia coli; test: Antibacterial activity against Escherichia coli ATCC 25922 after 24 hrs by resazurin dye based microdilution assay; assay type: functional; settings: ATCC 25922, 24 h; procedure, shortened: as §3
[15] = test system: Cryptococcus neoformans; test: Antifungal activity against Cryptococcus neoformans ATCC 32264 incubated for 48 hrs under dark condition by broth microdilution method; assay type: functional; settings: ATCC 32264, 48 h; procedure, shortened: as §2
[16] = test system: Cryptococcus neoformans; test: Growth inhibition of Cryptococcus neoformans ATCC 32264 at 62.5 ug/ml incubated for 48 hrs under dark condition by broth microdilution method relative to control; assay type: functional; settings: ATCC 32264, 48 h, read-out: GI; procedure, shortened: as §1
[17] = test system: Candida albicans; test: Growth inhibition of Candida albicans ATCC 10231 at 125 ug/ml incubated for 48 hrs under dark condition by broth microdilution method relative to control; assay type: functional; settings: ATCC 10231, 48 h, read-out: GI; procedure, shortened: as §1
[18] = test system: Leishmania panamensis; test: Antileshmanial activity against EpiR/GFP fused Leishmania panamensis MHOM/CO/87/UA140 intracellular amastigotes infected in human […] cells after 72 hrs by flow cytometric method; assay type: functional, cell-based; settings: MHOM/CO/87/UA140, 72 h
Procedure, shortened: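 PMA-treated U-937 cells (3 × 10^5 cells/mL) infected with stationary-phase GFP L. panamensis promastigotes (15:1), 3 h at 34 °C, then washed. After 24 h, compounds added at 50, 12.5, 3.125 and 0.78 µg/mL for 72 h at 37 °C. EC50 by Probit; triplicate, two experiments.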

[19] = test system: Cryptococcus neoformans; test: Growth inhibition of Cryptococcus neoformans ATCC 32264 at 125 ug/ml incubated for 48 hrs under dark condition by broth microdilution method relative to control; assay type: functional; settings: ATCC 32264, 48 h, read-out: GI; procedure, shortened: as §1
[20] = test system: Candida albicans; test: Growth inhibition of Candida albicans ATCC 10231 at 3.4 ug/ml incubated for 48 hrs under dark condition by broth microdilution method relative to control; assay type: functional; settings: ATCC 10231, 48 h, read-out: GI
[21] = test system: Staphylococcus aureus; test: Antibacterial activity against vancomycin-intermediate Staphylococcus aureus after 24 hrs by resazurin dye based microdilution assay; assay type: functional; procedure, shortened: as §3
[22] = test system: Candida albicans; test: Growth inhibition of Candida albicans ATCC 10231 at 7.8 ug/ml incubated for 48 hrs under dark condition by broth microdilution method relative to control; assay type: functional; settings: ATCC 10231, 48 h, read-out: GI; procedure, shortened: as §1
[23] = test system: Pseudomonas aeruginosa; test: Antibacterial activity against Pseudomonas aeruginosa ATCC 27853 after 24 hrs by resazurin dye based microdilution assay; assay type: functional; settings: ATCC 27853, 24 h; procedure, shortened: as §3
[24] = test system: Klebsiella pneumoniae; test: Antibacterial activity against ESBL positive Klebsiella pneumoniae ATCC 700603 after 24 hrs by resazurin dye based microdilution assay; assay type: functional; settings: Klebsiella pneumoniae, 700603, 24 h; procedure, shortened: as §3
[25] = test system: Cryptococcus neoformans; test: Growth inhibition of Cryptococcus neoformans ATCC 32264 at 250 ug/ml incubated for 48 hrs under dark condition by broth microdilution method relative to control; assay type: functional; settings: ATCC 32264, 48 h, read-out: GI; procedure, shortened: as §1
[26] = test system: Cryptococcus neoformans; test: Growth inhibition of Cryptococcus neoformans ATCC 32264 at 31.25 ug/ml incubated for 48 hrs under dark condition by broth microdilution method relative to control; assay type: functional; settings: ATCC 32264, 48 h, read-out: GI; procedure, shortened: as §1
[27] = test system: Candida albicans; test: Growth inhibition of Candida albicans ATCC 10231 at 250 ug/ml incubated for 48 hrs under dark condition by broth microdilution method relative to control; assay type: functional; settings: ATCC 10231, 48 h, read-out: GI; procedure, shortened: as §1
[28] = test system: Candida albicans; test: Growth inhibition of Candida albicans ATCC 10231 at 62.5 ug/ml incubated for 48 hrs under dark condition by broth microdilution method relative to control; assay type: functional; settings: ATCC 10231, 48 h, read-out: GI; procedure, shortened: as §1

SMILES: O=C(/C=C/c1cccc(Nc2ccnc3cc(Cl)ccc23)c1)c1ccc(Cl)cc1
- MIC [1]: > 1000 µg/mL
- LC50 [2]: 0.7 µg/mL (≈ 1.67 µM)
- EC50 [3]: 209 µg/mL (≈ 497 µM)
- inhibition of growth at 15.62 µg/mL [4]: 39.4%
- MIC50 [5]: 62.5 µg/mL (≈ 149 µM)
- MIC80 [5]: ≥ 250 µg/mL
- EC50 [6]: 0.72 µg/mL (≈ 1.72 µM)
- inhibition of growth at 15.62 µg/mL [7]: 89%
- MIC [8]: > 1000 µg/mL
- inhibition of growth at 31.25 µg/mL [9]: 41.8%
- MIC [10]: > 1000 µg/mL
- MIC [11]: > 1000 µg/mL
- inhibition of growth at 7.8 µg/mL [12]: 82%
- inhibition of growth at 3.4 µg/mL [13]: 49.8%
- MIC [14]: > 1000 µg/mL
- MIC50 [15]: 7.8 µg/mL (≈ 18.6 µM)
- MIC80 [15]: 7.8 µg/mL (≈ 18.6 µM)
- inhibition of growth at 62.5 µg/mL [16]: 100%
- inhibition of growth at 125 µg/mL [17]: 68.2%
- EC50 [18]: 0.79 µg/mL (≈ 1.88 µM)
- inhibition of growth at 125 µg/mL [19]: 100%
- inhibition of growth at 3.4 µg/mL [20]: 15.3%
- MIC [21]: > 1000 µg/mL
- inhibition of growth at 7.8 µg/mL [22]: 29%
- MIC [23]: > 1000 µg/mL
- MIC [24]: > 1000 µg/mL
- inhibition of growth at 250 µg/mL [25]: 100%
- inhibition of growth at 31.25 µg/mL [26]: 100%
- inhibition of growth at 250 µg/mL [27]: 78.4%
- inhibition of growth at 62.5 µg/mL [28]: 50.3%
